# ChEMBL document CHEMBL2062526, “Tandem synthesis and in vitro antiplasmodial evaluation of new naphtho[2,1-d]thiazole derivatives” (Eur J Med Chem, 2012)
# How the values were obtained:
# [1] = Cytotoxicity against human HepG2 cells after 72 hrs by MTT assay; assay type: cell-based
# In short: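 HepG2 cells seeded at 5×10^3/well in RPMI with 10% FBS, L-glutamine, penicillin/streptomycin, 37 °C under 6% CO₂/14% O₂/80% N₂. Compounds added after 24 h, 72 h exposure, duplicate wells. MTT (5 mg/mL stock) for 2 h, formazan dissolved in DMSO, A570 with 630 nm reference. Viability relative to untreated cells. CC50 from non-linear regression, mean of three independent experiments.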
# Plasmodium falciparum = assay: Antiplasmodial activity against multidrug-resistant Plasmodium falciparum K1 ring stage after 72 hrs by […] Green fluorescence-based assay; assay type: functional, organism-based; conditions: K1, 72 h
# [2] = Selectivity index, ratio of CC50 for human HepG2 cells to IC50 for multidrug-resistant Plasmodium falciparum K1 ring stage; assay type: functional
# In short: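 SI = CC50 (HepG2)/IC50 (K1). HepG2 MTT: 5×10^3 cells/well, 24 h preculture, compound 72 h, 37 °C; MTT 2 h, formazan in DMSO, A570 (ref 630 nm); duplicates, CC50 by non-linear regression, mean of three experiments. K1 IC50 by 72 h SYBR Green assay on sorbitol-synchronized rings.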
Structure (SMILES),CC50 at 72 h [1],IC50 (Plasmodium falciparum),Ratio CC50/IC50 [2]
Cc1nc2c(S(=O)(=O)c3ccc(Cl)cc3)c(N)c3cc(F)ccc3c2s1,0.5 µM,–,–
Cc1ccc2cc(S(=O)(=O)c3ccccc3)c3nc(C)sc3c2c1,> 125 µM,4.8 µM,>26
Cc1nc2c(S(=O)(=O)c3ccc(Cl)cc3)cc3ccccc3c2s1,6 µM,–,–
Cc1nc2c(S(=O)(=O)c3ccccc3)cc3ccccc3c2s1,11.3 µM,> 25 µM,<0.5
Cc1ccc(S(=O)(=O)c2cc3cc(F)ccc3c3sc(C)nc23)cc1,3.1 µM,–,–
Cc1nc2c(S(=O)(=O)c3ccccc3)c(N)c3cc(F)ccc3c2s1,> 500 µM,> 25 µM,–
Cc1nc2c(S(=O)(=O)c3ccccc3)c(N)c3ccccc3c2s1,> 500 µM,> 25 µM,–
COc1cc2cc(S(=O)(=O)c3ccc(Cl)cc3)c3nc(C)sc3c2cc1OC,> 31.2 µM,> 25 µM,–
COc1cc2cc(S(=O)(=O)c3ccc(C)cc3)c3nc(C)sc3c2cc1OC,> 125 µM,> 25 µM,–
Cc1nc2c(S(=O)(=O)c3ccc(Cl)cc3)c(N)c3ccccc3c2s1,1 µM,–,–
Cc1ccc(S(=O)(=O)c2cc3ccc(C)cc3c3sc(C)nc23)cc1,> 250 µM,> 25 µM,–
Cc1ccc(S(=O)(=O)c2cc3ccccc3c3sc(C)nc23)cc1,2.2 µM,–,–
C[C@H]1c2cccc(O)c2C(=O)C2=C(O)[C@]3(O)C(=O)C(C(N)=O)=C(O)[C@@H](N(C)C)[C@@H]3[C@@H](O)[C@@H]21.O [DOXYCYCLINE],–,–,4
Cc1ccc(S(=O)(=O)c2c(N)c3cc(F)ccc3c3sc(C)nc23)cc1,0.2 µM,–,–
Cc1ccc(S(=O)(=O)c2c(N)c3ccccc3c3sc(C)nc23)cc1,0.2 µM,–,–
COc1cc2cc(S(=O)(=O)c3ccccc3)c3nc(C)sc3c2cc1OC,> 125 µM,2.7 µM,>45
Cc1nc2c(S(=O)(=O)c3ccccc3)cc3cc(F)ccc3c2s1,26 µM,> 25 µM,<1
Cc1nc2c(S(=O)(=O)c3ccc(Cl)cc3)cc3cc(F)ccc3c2s1,3.4 µM,–,–
